How the values were obtained:
[1] = Drug metabolism in human KB cells assessed as formation of protoporphyrin 9 after 2 to 24 hrs by fluorescence spectrometer; assay type: ADME, cell-based
How it was run: (§1)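 KB monolayers (48 h after seeding ~5×10^4/well) washed, then given prodrug or ALA at 50 μM in serum-free medium at 37 °C. PpIX fluorescence read in wells at 2, 4, 6 and 24 h, excitation 405 nm, emission 635 nm. Untreated wells subtracted for autofluorescence; mean intensity in arbitrary units, triplicate.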

[2] = Drug metabolism in human KB cells assessed as protoporphyrin 9 formation at 500 uM preincubated for 1 hr at 4 degC followed by compound washout and subsequent incubation for 4 hrs at 37 degC by fluorescence spectrometer; assay type: ADME, cell-based
How it was run: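 KB cells exposed 1 h to 500 μM prodrug in clear medium at either 4 °C or 37 °C, plates foil-wrapped. Compound then removed, PBS rinse, fresh medium, both plates 4 h at 37 °C. PpIX read in wells at 405/635 nm after subtracting untreated wells.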

[3] = Drug metabolism in human KB cells assessed as formation of protoporphyrin 9 at 100 uM after 6 to 24 hrs by fluorescence spectrometer; assay type: ADME, cell-based
How it was run: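 Time course in KB cells at 37 °C after 100 μM conjugate, ALA, or 1:1 ALA + HPO mixture in serum-free medium. Well PpIX fluorescence read at 405 nm excitation / 635 nm emission, control autofluorescence subtracted, triplicate means.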

[4] = test system: KB; assay: Phototoxicity in human KB cells assessed as reduction in cell viability preincubated for 4 hrs followed by irradiation with blue light at 2.5 J/cm2 and subsequent incubation for 18 hrs measured after 24 hrs post treatment by MTT assay; assay type: functional; conditions: for CC50: light or radiation study, read-out: LD50 (the source's name)
How it was run: (§2)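 Cells seeded ~5 × 10^4 per well, grown 48 h, washed with PBS, then 4 h with compound (five concentrations within 1–100 μM, triplicate, three untreated control wells per plate). Irradiated with blue light, peak ~420 nm, 2.5 J/cm². Medium replaced, cells kept a further 18 h. MTT read at A570 24 h after treatment; survival expressed as percentage of control. LD50 taken from two sets of experiments.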

[5] = test system: MCF7; assay: Phototoxicity in human MCF7 cells assessed as reduction in cell viability preincubated for 4 hrs followed by irradiation with blue light at 2.5 J/cm2 and subsequent incubation for 18 hrs measured after 24 hrs post treatment by MTT assay; assay type: functional; conditions: for CC50: MCF7, light or radiation study, read-out: LD50 (the source's name); how it was run: as §2
[6] = test system: MCF7R; assay: Phototoxicity in human doxorubicin resistant MCF7/R cells assessed as reduction in cell viability preincubated for 4 hrs followed by irradiation with blue light at 2.5 J/cm2 and subsequent incubation for 18 hrs measured after 24 hrs post treatment by MTT assay; assay type: functional; conditions: for CC50: light or radiation study, read-out: LD50 (the source's name); how it was run: as §2
[7] = test system: KB; assay: Dark toxicity against human KB cells at 200 uM preincubated for 4 hrs followed by compound washout measured after 24 hrs by MTT assay; assay type: cell-based
How it was run: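 Dark toxicity in KB cells: 200 μM compound for 4 h with no light, removed, cells kept 24 h. Viability by MTT (2 h, A570 after DMSO solubilisation), given as % of untreated controls. Triplicate.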

[8] = Drug metabolism in human KB cells assessed as formation of protoporphyrin 9 preincubated for 2 hrs followed by compound washout measured after 24 hrs by HPLC-based fluorescence analysis; assay type: ADME, cell-based
How it was run: (§3)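 Cells given ALA or conjugate for 2 h at 37 °C, then fresh medium without compound. At 24 h, lysed in CelLytic (15 min, room temperature), scraped and spun 1800g for 10 min. Supernatant PpIX read by fluorescence at 405/635 nm and normalised per mg protein (BCA). Untreated blanks subtracted.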

[9] = Drug metabolism in human doxorubicin resistant MCF7/R cells assessed as formation of protoporphyrin 9 preincubated for 2 hrs followed by compound washout measured after 24 hrs by HPLC-based fluorescence analysis; assay type: ADME, cell-based; conditions: mcf7r; how it was run: as §3
[10] = Drug metabolism in human doxorubicin resistant MCF7/R cells assessed as formation of protoporphyrin 9 at 100 uM after 6 hrs by fluorescence spectrometer relative to ALA; assay type: ADME, cell-based; conditions: mcf7r
How it was run: (§4)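 MCF-7R monolayers exposed 6 h at 37 °C to ALA, conjugates or ALA hexyl/octyl esters at 1–100 μM in serum-free medium. PpIX emission at 635 nm (405 nm excitation; spectra 600–750 nm) read in wells. Untreated controls subtracted; mean of triplicates in arbitrary units.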

[11] = test system: KB; assay: Dark toxicity against human KB cells assessed as cell survival at 100 uM after 24 hrs by MTT assay; assay type: cell-based
[12] = test system: CNE-2; assay: Phototoxicity in human CNE2 cells assessed as reduction in cell viability preincubated for 4 hrs followed by irradiation with 6 J/cm2 light dose measured after 24 hrs by MTT assay; assay type: functional
[13] = Drug metabolism in human doxorubicin resistant MCF7/R cells assessed as formation of protoporphyrin 9 at 100 uM after 6 hrs by fluorescence spectrometer; assay type: ADME, cell-based; conditions: mcf7r; how it was run: as §4
[14] = test system: CNE-2; assay: Phototoxicity in human CNE2 cells assessed as reduction in cell viability preincubated for 4 hrs followed by irradiation with 4 J/cm2 light dose measured after 24 hrs by MTT assay; assay type: functional
[15] = test system: CNE-2; assay: Potency index, ratio of ALA LD80 to test compound LD80 for phototoxicity against human CNE2 cells; assay type: functional
[16] = Dark toxicity against human KB cells assessed as cell survival at 100 uM after 4 hrs by MTT assay; assay type: cell-based; conditions: read-out: Survival
How it was run: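 Cells seeded ~5 × 10^4 per well, grown 48 h, washed with PBS, then exposed to compound in medium for 4 h without irradiation. Incubation then continued for 24 h after prodrug removal. Viability by MTT (1 mg/mL, 2 h), formazan dissolved in DMSO, A570, expressed as percentage of untreated control wells on the same plate. Triplicate.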

[17] = test system: KB; assay: Dark toxicity against human KB cells preincubated for 4 hrs followed by compound washout measured after 24 hrs by MTT assay; assay type: cell-based
How it was run: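 KB cells seeded ~5×10^4/well, grown 48 h, PBS-washed, then exposed to compound for 4 h without irradiation. Medium replaced and cells kept a further ~24 h. Survival by MTT (1 mg/mL in EMEM, 2 h), formazan dissolved in DMSO, A570, expressed as % of untreated control wells. Triplicate wells.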

[18] = Drug metabolism in mouse PAM212 cells assessed as formation of protoporphyrin 9 at 0.01 mM after 6 hrs by fluorescence spectrometer relative to ALA; assay type: ADME, cell-based; conditions: pam212, 6 h, 10 µM
[19] = Drug metabolism in human doxorubicin resistant MCF7/R cells assessed as formation of protoporphyrin 9 after 6 hrs by fluorescence spectrometer; assay type: ADME, cell-based; conditions: mcf7r; how it was run: as §4
[20] = Drug metabolism in human KB cells assessed as formation of protoporphyrin 9 at 50 uM after 2 to 24 hrs by fluorescence spectrometer; assay type: ADME, cell-based; how it was run: as §1
[21] = Drug metabolism in human MCF7 cells assessed as formation of protoporphyrin 9 at 50 uM after 6 hrs by fluorescence spectrometer; assay type: ADME, cell-based; conditions: mcf7, 6 h
How it was run: (§5)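 MCF-7 or MCF-7R cells incubated 6 h at 37 °C with 50 μM conjugate, or with 50 μM ALA and HPO as a 1:1 mixture, in serum-free medium. PpIX fluorescence read in wells at 405/635 nm, untreated-well values subtracted, triplicate.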

[22] = Drug metabolism in human KB cells assessed as formation of protoporphyrin 9 at 50 uM after 24 hrs by fluorescence spectrometer relative to ALA; assay type: ADME, cell-based; how it was run: as §1
[23] = test system: KB; assay: Phototoxicity in human KB cells assessed as cell survival at 10 uM preincubated for 4 hrs followed by irradiation with blue light at 2.5 J/cm2 and subsequent incubation for 18 hrs measured after 24 hrs post treatment by MTT assay relative to control; assay type: functional; conditions: light or radiation study, read-out: Survival; how it was run: as §2
[24] = Prodrug conversion in human KB cells assessed as accumulation of ALA at 100 uM after 2 hrs by HPLC-based fluorescence analysis relative to ALA; assay type: ADME, cell-based
How it was run: (§6)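 KB or MCF-7R cells incubated 2 h with 100 μM ALA or conjugate, then extracted with CelLytic. Lysate ALA derivatised with acetylacetone/ethanol/water (15/45/40) plus 10% formaldehyde at 100 °C for 10 min. Analysed by C18 HPLC with fluorescence detection (excitation 370 nm, emission 460 nm) against spiked-lysate calibration. Normalised per mg protein.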

[25] = Prodrug conversion in human doxorubicin resistant MCF7/R cells assessed as accumulation of ALA at 100 uM after 2 hrs by HPLC-based fluorescence analysis relative to ALA; assay type: ADME, cell-based; conditions: mcf7r; how it was run: as §6
[26] = Drug metabolism in human MCF7 cells assessed as formation of protoporphyrin 9 preincubated for 2 hrs followed by compound washout measured after 24 hrs by HPLC-based fluorescence analysis; assay type: ADME, cell-based; conditions: mcf7, 24 h; how it was run: as §3
[27] = Drug metabolism in human doxorubicin resistant MCF7/R cells assessed as formation of protoporphyrin 9 at 1 to 100 uM after 6 hrs by fluorescence spectrometer; assay type: ADME, cell-based; conditions: mcf7r
How it was run: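 Cells seeded ~5 × 10^4 per well and grown 48 h, washed with PBS. Then 6 h at 37 °C with 1–100 μM prodrug in serum-free medium. PpIX fluorescence read with excitation 405 nm and emission 635 nm (scan 600–750 nm, 515 nm long-pass filter). Values are mean intensity in arbitrary units after subtracting no-prodrug control wells. Triplicate.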

[28] = Drug metabolism in human doxorubicin resistant MCF7/R cells assessed as formation of protoporphyrin 9 at 50 uM after 6 hrs by fluorescence spectrometer; assay type: ADME, cell-based; conditions: mcf7r; how it was run: as §5

| SMILES | Drug metabolism [1] | Drug metabolism [2] | Drug metabolism [3] | Activity [4] | CC50 [4] [µM] | Activity [5] | CC50 [5] [µM] | Activity [6] | CC50 [6] [µM] | Activity [7] | Drug metabolism [8] | Drug metabolism [9] | Activity [11] | viability at 4 h, 100 µM [16] [%] | Activity [17] | other results |
| --- | --- | --- | --- | --- | --- | --- | --- | --- | --- | --- | --- | --- | --- | --- | --- | --- |
| CCc1c(O)c(=O)ccn1CCOCCOCCOC(=O)CCC(=O)CN.Cl | Metabolite_Detected | Metabolite_Detected | Metabolite_Detected | Dose-dependent effect | 19.6 | Dose-dependent effect | 15.8 | Dose-dependent effect | 11.3 | Non-Toxic | Metabolite_Detected | Metabolite_Detected | Non-Toxic |  |  | fold change (FC) [10]: 20 |
| NCC(=O)CCC(=O)O [AMINOLEVULINIC ACID] |  | Metabolite_Notdetected |  | Dose-dependent effect | 124 | Dose-dependent effect | 131 | Dose-dependent effect | 122 | Non-Toxic |  |  | Non-Toxic |  |  | LD80 [12]: 0.75 mM; Drug metabolism [13]: Metabolite_Detected |
| CCCCCCOC(=O)CCC(=O)CN [HEXAMINOLEVULINATE] | Metabolite_Detected |  |  | Dose-dependent effect | 2.6 | Dose-dependent effect | 9.3 | Dose-dependent effect | 8.4 |  |  |  |  | 9 | Toxic | LD80 [14]: 0.03 mM; Ratio [15]: 40 |
| CCCCCCCCOC(=O)CCC(=O)CN |  |  |  |  |  |  |  |  |  |  |  |  |  | 14 | Toxic |  |
| COC(=O)CCC(=O)CNC(=O)[C@H](Cc1ccccc1)NC(C)=O |  |  |  |  |  |  |  |  |  |  |  |  |  |  |  | fold change (FC) [18]: 5 |
| CCc1c(O)c(=O)ccn1CCCCCCCCCCOC(=O)CCC(=O)CN.Cl |  | Metabolite_Detected | Metabolite_Detected | Dose-dependent effect | 2.3 | Dose-dependent effect | 8.1 | Dose-dependent effect | 3.9 | Non-Toxic | Metabolite_Detected | Metabolite_Detected | Non-Toxic |  |  | Drug metabolism [19]: Dose-dependent effect; Drug metabolism [20]: Metabolite_Detected; Drug metabolism [21]: Metabolite_Detected; fold change (FC) [22]: 10.2; viability at 10 µM [23]: < 6%; fold change (FC) [24]: 8; fold change (FC) [25]: 8; Drug metabolism [26]: Metabolite_Detected; Flu intensity [27]: 2 to 25 a.u.; Drug metabolism [28]: Metabolite_Detected |

Source: ChEMBL document CHEMBL4049424, “Hydroxypyridinone and 5-Aminolaevulinic Acid Conjugates for Photodynamic Therapy” (J Med Chem, 2017)
